Measured values published in ChEMBL document CHEMBL4002589, “Tri- and Tetrasubstituted Pyridinylimidazoles as Covalent Inhibitors of c-Jun N-Terminal Kinase 3” (J Med Chem, 2017).
pIC50: −log10 of the molar value. Active and inactive are the calls of the source. The rule behind the calls is not given here.

Columns and labels:
[1] = biological target: Casein kinase I isoform gamma-2 (Homo sapiens) (UniProt P78368); assay: Inhibition of CK1 gamma2 (unknown origin) assessed as residual activity at 1 uM relative to control
Summary of the method: (§1)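 Each inhibitor is tested at a single concentration, 1 µM or 0.5 µM depending on the compound. Results are reported as residual kinase activity.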

[2] = tested on: Mitogen-activated protein kinase 10 (Homo sapiens), P53779 [C154A]; assay: Covalent binding affinity to JNK3 C154A mutant (unknown origin) at 5 molar excess after 1 hr by LC-muESI-QTOF mass spectrometry
Summary of the method: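 Intact-protein mass spectrometry with a JNK3 mutant carrying Cys-154→Ala. Inhibitor is incubated with the protein. Unbound and reversibly bound ligand are removed by chromatography and by a high declustering potential before ionization. The protein is then analysed by LC-µESI-QTOF to look for a mass shift from a covalent adduct.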

[3] = biological target: Mitogen-activated protein kinase kinase kinase 20 (Homo sapiens) (UniProt Q9NYL2); assay: Inhibition of ZAK (unknown origin) assessed as residual activity at 1 uM relative to control; summary of the method: as §1
[4] = biological target: T1, Serine/threonine-protein kinase D3 (Homo sapiens) (UniProt O94806); assay: Inhibition of human PKC-nu (3 to 890 residues) expressed in Sf9 cells assessed as residual activity at 1 uM relative to control; summary of the method: as §1
T1 sequence (whole entry): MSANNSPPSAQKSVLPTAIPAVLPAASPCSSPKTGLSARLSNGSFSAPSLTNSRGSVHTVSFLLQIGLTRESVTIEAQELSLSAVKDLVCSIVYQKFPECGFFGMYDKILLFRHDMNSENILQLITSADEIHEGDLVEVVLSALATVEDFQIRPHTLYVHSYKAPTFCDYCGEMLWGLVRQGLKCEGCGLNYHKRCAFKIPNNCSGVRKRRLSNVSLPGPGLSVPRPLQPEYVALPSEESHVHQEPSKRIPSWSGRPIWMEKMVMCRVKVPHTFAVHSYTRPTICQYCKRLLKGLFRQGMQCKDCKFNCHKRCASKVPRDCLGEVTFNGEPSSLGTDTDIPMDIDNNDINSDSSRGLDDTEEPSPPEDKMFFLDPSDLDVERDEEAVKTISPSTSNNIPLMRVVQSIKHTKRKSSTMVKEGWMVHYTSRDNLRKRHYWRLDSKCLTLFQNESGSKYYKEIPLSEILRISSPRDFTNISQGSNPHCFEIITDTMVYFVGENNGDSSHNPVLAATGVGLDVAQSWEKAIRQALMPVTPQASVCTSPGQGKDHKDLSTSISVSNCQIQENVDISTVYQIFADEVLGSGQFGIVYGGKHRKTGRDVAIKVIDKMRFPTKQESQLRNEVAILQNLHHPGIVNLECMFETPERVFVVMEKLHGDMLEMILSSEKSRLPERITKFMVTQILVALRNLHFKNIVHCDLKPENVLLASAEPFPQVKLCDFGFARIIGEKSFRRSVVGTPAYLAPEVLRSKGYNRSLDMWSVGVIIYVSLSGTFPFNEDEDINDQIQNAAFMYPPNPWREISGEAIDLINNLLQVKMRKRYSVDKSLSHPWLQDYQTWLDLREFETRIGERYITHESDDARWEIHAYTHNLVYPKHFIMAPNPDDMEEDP

[5] = biological target: Mitogen-activated protein kinase kinase kinase 11 (Homo sapiens) (UniProt Q16584); assay: Inhibition of MAP3K11 (unknown origin) assessed as residual activity at 1 uM relative to control; summary of the method: as §1
[6] = biological target: Mitogen-activated protein kinase kinase kinase 10 (Homo sapiens) (UniProt Q02779); assay: Inhibition of MAP3K10 (unknown origin) assessed as residual activity at 1 uM relative to control; summary of the method: as §1
[7] = biological target: Casein kinase I isoform gamma-3 (Homo sapiens) (UniProt Q9Y6M4); assay: Inhibition of CK1 gamma3 (unknown origin) assessed as residual activity at 1 uM relative to control; summary of the method: as §1
[8] = biological target: Casein kinase I isoform delta (Homo sapiens) (UniProt P48730); assay: Inhibition of CK1 delta (unknown origin) assessed as residual activity at 1 uM relative to control; summary of the method: as §1
[9] = Drug metabolism in human liver microsomes at 100 uM preincubated with NADPH regenerating system for 5 mins followed by addition of liver microsomes measured after 190 mins by LC-MS analysis; assay type: ADME, microsome; settings: read-out: Drug metabolism
[10] = biological target: Mitogen-activated protein kinase 14 (Homo sapiens, UniProt Q16539); assay: Inhibition of GST-His tagged human p38alpha expressed in Escherichia coli assessed as reduction in ATF2 phosphorylation measured after 60 mins by ELISA
Summary of the method: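 ELISA kinase assays run in parallel for JNK3 and p38α, with 60 min incubation. IC50 values are the mean of three experiments.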

[11] = biological target: Serine/threonine-protein kinase 16 (Homo sapiens) (UniProt O75716); assay: Inhibition of full length human GST-tagged TSF1 expressed in Sf9 cells assessed as residual activity at 1 uM relative to control; summary of the method: as §1
[12] = biological target: Dual specificity protein kinase CLK4 (Homo sapiens) (UniProt Q9HAZ1); assay: Inhibition of CLK4 (unknown origin) assessed as residual activity at 1 uM relative to control; summary of the method: as §1
[13] = biological target: T2, Dual specificity mitogen-activated protein kinase kinase 7 (Homo sapiens) (UniProt O14733); assay: Inhibition of full length human GST-HIS tagged MKK7 expressed in Sf9 cells assessed as residual activity at 1 uM relative to control; summary of the method: as §1
T2 sequence (whole entry): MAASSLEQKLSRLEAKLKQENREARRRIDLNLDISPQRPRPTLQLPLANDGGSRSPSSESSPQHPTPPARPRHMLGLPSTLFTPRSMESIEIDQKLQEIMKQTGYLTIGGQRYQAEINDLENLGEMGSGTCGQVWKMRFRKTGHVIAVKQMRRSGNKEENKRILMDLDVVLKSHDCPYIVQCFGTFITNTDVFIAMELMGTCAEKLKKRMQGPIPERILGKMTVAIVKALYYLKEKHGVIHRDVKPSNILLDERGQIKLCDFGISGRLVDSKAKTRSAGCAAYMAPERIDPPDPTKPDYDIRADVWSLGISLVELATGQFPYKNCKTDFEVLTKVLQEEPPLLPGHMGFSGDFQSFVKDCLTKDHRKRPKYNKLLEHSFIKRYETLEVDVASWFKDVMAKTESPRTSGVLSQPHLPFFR

Chain of Serine/threonine-protein kinase 16 (Homo sapiens) (O75716 whole entry): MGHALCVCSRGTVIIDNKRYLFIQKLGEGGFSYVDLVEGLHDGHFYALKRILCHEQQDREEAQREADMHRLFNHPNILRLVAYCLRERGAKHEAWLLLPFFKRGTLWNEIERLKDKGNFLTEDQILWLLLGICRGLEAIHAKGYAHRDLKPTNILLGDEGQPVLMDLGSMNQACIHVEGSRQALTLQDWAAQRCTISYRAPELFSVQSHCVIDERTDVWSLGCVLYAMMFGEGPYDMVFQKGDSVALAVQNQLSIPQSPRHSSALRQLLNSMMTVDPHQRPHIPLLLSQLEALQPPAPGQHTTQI
Chain of Mitogen-activated protein kinase 10 (Homo sapiens), P53779 [C154A] (P53779 whole entry C154A): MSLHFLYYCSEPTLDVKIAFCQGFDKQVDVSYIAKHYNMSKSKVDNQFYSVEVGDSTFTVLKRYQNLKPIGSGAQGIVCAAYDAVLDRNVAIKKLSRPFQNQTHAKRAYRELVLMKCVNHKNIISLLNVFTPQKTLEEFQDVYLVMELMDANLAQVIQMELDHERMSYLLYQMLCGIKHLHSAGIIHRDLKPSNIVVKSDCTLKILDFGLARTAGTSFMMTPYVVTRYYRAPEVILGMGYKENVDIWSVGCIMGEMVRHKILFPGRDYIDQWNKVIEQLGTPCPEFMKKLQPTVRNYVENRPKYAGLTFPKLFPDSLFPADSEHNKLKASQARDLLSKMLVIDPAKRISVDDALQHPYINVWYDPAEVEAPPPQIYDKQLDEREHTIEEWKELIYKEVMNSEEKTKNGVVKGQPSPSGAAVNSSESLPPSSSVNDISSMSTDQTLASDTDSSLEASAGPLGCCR
Chain of Mitogen-activated protein kinase 14 (Q16539 whole entry): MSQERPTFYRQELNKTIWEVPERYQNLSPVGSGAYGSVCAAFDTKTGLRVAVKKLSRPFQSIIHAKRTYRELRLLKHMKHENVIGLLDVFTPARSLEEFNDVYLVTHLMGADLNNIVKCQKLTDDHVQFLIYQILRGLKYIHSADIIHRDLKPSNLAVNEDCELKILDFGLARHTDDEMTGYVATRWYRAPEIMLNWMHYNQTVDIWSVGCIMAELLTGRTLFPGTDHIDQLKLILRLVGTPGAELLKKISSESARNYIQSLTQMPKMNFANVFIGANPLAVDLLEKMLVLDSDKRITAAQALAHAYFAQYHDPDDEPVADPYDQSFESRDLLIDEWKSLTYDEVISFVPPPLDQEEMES
Chain of Casein kinase I isoform delta (Homo sapiens) (P48730 whole entry, looked up, canonical isoform): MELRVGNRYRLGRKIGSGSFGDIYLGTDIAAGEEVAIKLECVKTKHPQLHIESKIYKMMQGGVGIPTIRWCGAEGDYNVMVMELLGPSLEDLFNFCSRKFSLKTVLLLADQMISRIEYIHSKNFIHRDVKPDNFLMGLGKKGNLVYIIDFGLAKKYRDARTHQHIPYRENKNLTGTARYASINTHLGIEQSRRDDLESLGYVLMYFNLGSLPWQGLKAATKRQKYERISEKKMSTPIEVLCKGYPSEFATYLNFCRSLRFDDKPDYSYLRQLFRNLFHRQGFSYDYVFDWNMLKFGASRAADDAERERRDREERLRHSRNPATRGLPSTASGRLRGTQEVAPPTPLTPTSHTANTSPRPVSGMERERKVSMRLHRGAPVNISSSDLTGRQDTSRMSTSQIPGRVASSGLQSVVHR
Chain of Dual specificity protein kinase CLK4 (Homo sapiens) (Q9HAZ1 whole entry, looked up): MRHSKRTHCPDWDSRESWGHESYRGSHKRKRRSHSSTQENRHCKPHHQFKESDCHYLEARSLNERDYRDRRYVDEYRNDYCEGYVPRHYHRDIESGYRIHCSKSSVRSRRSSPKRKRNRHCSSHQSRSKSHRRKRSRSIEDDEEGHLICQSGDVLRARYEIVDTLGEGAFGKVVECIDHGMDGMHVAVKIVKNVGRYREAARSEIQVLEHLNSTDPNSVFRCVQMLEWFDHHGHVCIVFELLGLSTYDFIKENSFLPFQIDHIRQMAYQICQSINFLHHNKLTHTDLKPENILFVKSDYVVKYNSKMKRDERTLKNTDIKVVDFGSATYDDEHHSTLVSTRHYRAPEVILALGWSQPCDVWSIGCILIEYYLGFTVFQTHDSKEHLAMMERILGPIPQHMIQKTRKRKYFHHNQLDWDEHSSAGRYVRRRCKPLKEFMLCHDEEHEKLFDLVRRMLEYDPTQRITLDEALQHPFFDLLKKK
Chain of Mitogen-activated protein kinase kinase kinase 11 (Homo sapiens) (Q16584 whole entry, looked up): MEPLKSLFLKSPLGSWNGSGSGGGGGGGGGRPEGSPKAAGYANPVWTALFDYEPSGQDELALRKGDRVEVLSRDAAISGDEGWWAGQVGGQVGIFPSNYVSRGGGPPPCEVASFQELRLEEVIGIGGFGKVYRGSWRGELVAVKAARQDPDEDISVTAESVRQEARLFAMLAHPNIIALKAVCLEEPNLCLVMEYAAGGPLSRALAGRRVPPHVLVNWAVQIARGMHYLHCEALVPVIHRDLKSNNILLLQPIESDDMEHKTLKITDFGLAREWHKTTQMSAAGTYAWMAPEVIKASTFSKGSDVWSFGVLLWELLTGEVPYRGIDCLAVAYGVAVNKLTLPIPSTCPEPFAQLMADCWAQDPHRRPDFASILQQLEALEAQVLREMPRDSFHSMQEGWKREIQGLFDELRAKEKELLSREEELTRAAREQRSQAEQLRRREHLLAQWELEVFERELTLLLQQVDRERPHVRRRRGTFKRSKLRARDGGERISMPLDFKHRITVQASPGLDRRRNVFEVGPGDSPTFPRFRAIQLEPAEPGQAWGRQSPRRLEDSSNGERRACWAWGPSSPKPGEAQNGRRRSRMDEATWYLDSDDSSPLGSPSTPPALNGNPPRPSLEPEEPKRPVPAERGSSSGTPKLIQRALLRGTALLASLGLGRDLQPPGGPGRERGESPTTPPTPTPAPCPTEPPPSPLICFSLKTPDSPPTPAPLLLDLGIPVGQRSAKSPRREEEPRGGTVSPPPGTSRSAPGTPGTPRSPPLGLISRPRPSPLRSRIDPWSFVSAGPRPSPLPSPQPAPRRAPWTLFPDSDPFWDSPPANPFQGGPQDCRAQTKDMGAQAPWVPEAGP
Chain of Mitogen-activated protein kinase kinase kinase 20 (Homo sapiens) (Q9NYL2 2-800 limits assumed): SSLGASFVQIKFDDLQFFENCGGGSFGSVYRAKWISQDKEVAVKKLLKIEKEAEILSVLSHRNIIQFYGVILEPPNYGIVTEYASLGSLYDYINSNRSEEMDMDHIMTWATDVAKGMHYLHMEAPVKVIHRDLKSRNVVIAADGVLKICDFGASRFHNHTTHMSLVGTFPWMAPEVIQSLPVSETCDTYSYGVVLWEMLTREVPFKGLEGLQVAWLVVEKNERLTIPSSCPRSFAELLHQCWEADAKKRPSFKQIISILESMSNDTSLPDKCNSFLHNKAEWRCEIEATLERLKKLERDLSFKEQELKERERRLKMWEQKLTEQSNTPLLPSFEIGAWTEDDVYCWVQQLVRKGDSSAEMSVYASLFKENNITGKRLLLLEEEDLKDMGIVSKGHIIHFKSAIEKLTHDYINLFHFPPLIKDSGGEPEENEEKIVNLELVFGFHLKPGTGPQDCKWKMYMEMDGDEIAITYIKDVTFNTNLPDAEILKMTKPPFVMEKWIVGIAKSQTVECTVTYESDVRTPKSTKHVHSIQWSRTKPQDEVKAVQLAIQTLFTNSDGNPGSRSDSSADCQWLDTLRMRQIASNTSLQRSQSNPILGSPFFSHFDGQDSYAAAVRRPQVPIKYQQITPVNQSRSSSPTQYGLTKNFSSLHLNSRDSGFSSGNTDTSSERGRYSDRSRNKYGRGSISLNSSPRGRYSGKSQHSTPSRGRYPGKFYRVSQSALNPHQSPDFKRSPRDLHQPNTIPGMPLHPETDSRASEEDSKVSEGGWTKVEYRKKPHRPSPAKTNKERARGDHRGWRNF
Chain of Mitogen-activated protein kinase kinase kinase 10 (Homo sapiens) (Q02779 whole entry, looked up, canonical isoform): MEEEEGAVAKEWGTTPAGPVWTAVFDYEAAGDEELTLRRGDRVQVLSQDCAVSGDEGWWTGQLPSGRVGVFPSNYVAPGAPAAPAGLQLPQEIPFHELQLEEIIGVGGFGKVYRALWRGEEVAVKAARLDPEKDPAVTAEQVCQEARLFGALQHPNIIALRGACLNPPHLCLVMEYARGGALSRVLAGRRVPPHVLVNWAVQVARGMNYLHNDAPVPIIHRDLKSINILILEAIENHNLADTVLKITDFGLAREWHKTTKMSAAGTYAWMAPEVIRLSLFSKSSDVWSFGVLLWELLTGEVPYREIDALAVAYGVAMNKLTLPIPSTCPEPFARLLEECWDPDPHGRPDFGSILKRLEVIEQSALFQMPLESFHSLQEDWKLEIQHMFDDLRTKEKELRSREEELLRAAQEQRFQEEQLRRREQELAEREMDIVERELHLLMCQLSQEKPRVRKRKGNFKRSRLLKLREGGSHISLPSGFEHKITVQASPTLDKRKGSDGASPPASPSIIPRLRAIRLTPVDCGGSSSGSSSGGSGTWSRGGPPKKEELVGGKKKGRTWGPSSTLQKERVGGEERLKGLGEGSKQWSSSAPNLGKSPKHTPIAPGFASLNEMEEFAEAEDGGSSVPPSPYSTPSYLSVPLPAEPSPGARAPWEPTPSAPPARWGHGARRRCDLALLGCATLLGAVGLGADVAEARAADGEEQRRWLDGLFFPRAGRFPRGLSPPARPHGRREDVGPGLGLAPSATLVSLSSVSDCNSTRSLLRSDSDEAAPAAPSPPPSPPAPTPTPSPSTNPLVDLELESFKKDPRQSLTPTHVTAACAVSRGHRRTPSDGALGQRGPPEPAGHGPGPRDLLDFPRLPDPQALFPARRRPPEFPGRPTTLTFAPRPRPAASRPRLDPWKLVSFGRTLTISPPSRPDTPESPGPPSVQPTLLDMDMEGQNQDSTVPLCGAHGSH

Activity [1]: 10 to 29%
Activity [3]: 10 to 29%
Activity [4]: 10 to 29%
Activity [5]: 10 to 29%
Activity [6]: 10 to 29%
Activity [7]: 10 to 29%
Activity [8]: 10 to 29%
metabolised at 190 min, 100 µM [9]: 31%
pIC50 [10]: 5.71
Activity [11]: 10 to 29%
Activity [12]: 10 to 29%
Activity [13]: 10 to 29%
Compound: C=CC(=O)Nc1cccc(C(=O)Nc2ccc(Nc3cc(-c4[nH]c(SC)nc4C)ccn3)cc2)c1
Activity [2]: inactive
